TNAP act mid DEA: human TNAP enzyme activators, primary screen, biochemical, luminescent, intermediate phosphate acceptor level; Alkaline phosphatase, tissue-nonspecific isozyme (Homo sapiens), P05186; purified TNAP, CDP-star luminescence, 100 mM DEA, 30 min; hits give high values; scale: 0 levamisole-inhibited, 1 vehicle-only enzyme; activation factor at 20 µM; 64,000 tested, under 10 active; AID 813, 2007;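 active = activation factor of at least 2 at 20 µM, relative to controls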
M1 antagonist: antagonists of rat M1 muscarinic receptor | CHO-M1 cells, Fluo-4 calcium, ACh EC80 antagonist mode; hits give low values | B-score at 10 µM | hit rate 3.4% among 64,000;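 active = calcium fluorescence response, raw or row-and-column corrected B-score, differing from the plate sample mean either way at a set confidence level, mostly lower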
M1 agonist: M1 muscarinic receptor agonists, primary screen, CHO-M1 cells, Fluo-4 calcium, agonist mode; Muscarinic acetylcholine receptor M1; Fluo-4 calcium fluorescence; hits give high values; B-score at 10 µM; hit rate 3% among 64,000;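 active = fluorescence rise, raw or as B-score row- and column-corrected plate score, outside the 99.7% band of its plate's samples, either direction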
S1P3 agonist: human S1P3 receptor agonists, primary screen, cell-based, primary and confirmation, NFAT-BLA reporter | AID 373, 2006 | activation, % at 4.5 µM | hit rate 0.1% among 60,000 | S1P3 NFAT-BLA reporter cells, agonism, FRET ratio; relative to 1 µM S1P, basal subtracted;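 active = activation above the screen-wide mean plus 3 SD, cut at about 4.5% in these data, passing the limit was not always enough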
Target sequence (Q99500 whole entry, looked up): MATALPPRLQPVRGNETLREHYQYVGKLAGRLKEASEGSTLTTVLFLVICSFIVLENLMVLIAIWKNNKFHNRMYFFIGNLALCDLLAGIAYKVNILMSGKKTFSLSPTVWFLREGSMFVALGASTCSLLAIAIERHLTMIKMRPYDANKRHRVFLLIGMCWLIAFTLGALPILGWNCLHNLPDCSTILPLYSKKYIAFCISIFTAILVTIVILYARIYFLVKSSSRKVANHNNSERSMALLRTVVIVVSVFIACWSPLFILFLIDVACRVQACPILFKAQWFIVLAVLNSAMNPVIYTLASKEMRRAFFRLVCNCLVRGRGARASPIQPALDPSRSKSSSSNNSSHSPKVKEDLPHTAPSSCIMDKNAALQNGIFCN
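material = human S1P3 NFAT-BLA reporter CHO cells | schedule = 4 h compound at 37 °C, 2 h substrate at RT | measured by = fluorescent BLA substrate, ex 405 nm, em 460/535 nm ratio | controls = 1 µM S1P reference | replication = primary once, confirmation triplicate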
D1 allo mod: D1 CRE-luciferase signal change, two-sided – cell-based, HEK293 D1, dopamine EC30, D1 allosteric modulator project, primary screen | hit rate 5.9% among 58,000 | B-score at 10 µM | dopamine EC30 potentiation; actives deviate in either direction | D(1A) dopamine receptor (Homo sapiens), P21728;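 active = luminescence count or its row- and column-corrected plate score outside the 99.7% band of the plate's sample wells, on either side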
S1P1 ag pot: S1P1 agonists and agonism potentiators, primary screen, cell-based, primary and confirmation screens, CRE-bla reporter | Sphingosine 1-phosphate receptor 1 (Homo sapiens), P21453 | S1P1 CRE-bla cells, forskolin, beta-lactamase FRET, potentiator mode; S1P1 agonist co-added at EC20, 2 nM; 100% = saturating reference agonist, 0% = basal | activation, % at 9.5 µM | hit rate 0.57% among 56,000 | AID 449, 2006;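 active = activation above a cutoff set at the mean activation of all tested compounds plus 3 SD, cut at about 54% in these data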;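 note: forskolin at 4 µM as EC80 and the EC20 agonist is SEW2871; 100% = SEW2871 at its EC100 plus forskolin at EC80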
Target sequence (P21453 whole entry, looked up): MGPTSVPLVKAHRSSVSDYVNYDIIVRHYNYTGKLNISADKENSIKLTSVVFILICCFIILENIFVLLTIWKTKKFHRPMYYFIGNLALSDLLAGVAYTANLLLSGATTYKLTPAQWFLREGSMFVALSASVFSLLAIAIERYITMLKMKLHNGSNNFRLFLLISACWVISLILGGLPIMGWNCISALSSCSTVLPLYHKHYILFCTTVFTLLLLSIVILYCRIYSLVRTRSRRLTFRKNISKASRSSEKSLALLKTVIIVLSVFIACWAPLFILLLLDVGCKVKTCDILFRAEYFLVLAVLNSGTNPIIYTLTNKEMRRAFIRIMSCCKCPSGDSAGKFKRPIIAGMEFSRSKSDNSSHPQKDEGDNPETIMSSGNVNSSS
D1 mod confirm: D1 receptor positive allosteric modulators, retest, confirmation, cell-based, HEK293 D1, CRE-luciferase, duplicate; shares compounds with D1 allo mod; dopamine EC30 potentiation; hits give high values; luminescence at 10 µM; hit rate 88% among 2,200;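 active = luminescence in either of two replicates above the same-plate mean plus 3 SD of the low-dose dopamine control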
D1 ag no DA: D1 receptor agonism without dopamine, confirmation, mechanism study for D1 allosteric modulator project, cell-based, HEK293 D1, CRE-luciferase, secondary assay 1 | shares compounds with D1 allo mod | luminescence, no dopamine; hits give high values | luminescence at 10 µM | hit rate 0.8% among 1,900 | AID 646, 2007; in the data active = luminescence above about 3900
Isoprot counter: isoproterenol response counter-screen activity for D1 modulators; shares compounds with D1 allo mod; HEK293 D1 CRE-luciferase, isoproterenol EC30 counter-screen; hits give high values; luminescence at 10 µM; hit rate 63% among 2,200;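 active = luminescence in either replicate above plate mean of wells with a partly effective reference agonist dose plus 3 SD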;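 note: isoproterenol raises cAMP through native beta-adrenoceptor Gs so signal bypasses D1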
An asterisk follows results filed as active; . = no result given. A selection: hits, their analogues and other compounds. The true share with any hit is near 11%.

SMILES | TNAP act mid DEA | M1 antagonist | M1 agonist | S1P3 agonist | D1 allo mod | S1P1 ag pot | D1 mod confirm | D1 ag no DA | Isoprot counter
COc1ccc(-c2cc(C(=O)Nc3ccccc3SC)no2)cc1OC | 0.9 | -0.0159 | 0.303 | -1.3 | 0.102 | -6.2 | . | . | .
Cc1ccc2c(c1)N(CC(=O)NC1CCCCC1C)C(=O)CO2 (stereo not given) | 1 | -0.495 | -1.3 | -0.2 | -0.198 | -28.7 | . | . | .
COc1ccc(CNC(=O)Nc2cccs2)cc1OC | 1 | 1.51 | -0.316 | -0.1 | 0.136 | -1.4 | . | . | .
CC#CCCCC(=O)Nc1ccccc1C(=O)O | 0.9 | 1.03 | 0.279 | -1.0 | -0.0111 | 9.3 | . | . | .
CCOC(=O)c1cnc(-n2nc(C)cc2C)nc1Nc1ccc2c(c1)OCO2 | 0.8 | -0.565 | 0.22 | -1.0 | 1.79 | 3.9 | . | . | .
CCOC(=O)c1c(NC(=O)CC)sc(C(C)=O)c1C | 1 | -0.0495 | -0.225 | 0.0 | 16* | -24.7 | 12336* | 1496 | 3600*
CC(=O)C(C(C)=O)c1c(Cl)c(O)c(O)c2c(C(=O)c3ccccc3)coc12 | 0.8 | -0.343 | 2.89 | -1.3 | -1.39 | 40.4 | . | . | .
Cc1ccc(Nc2nc(N)nc(CSc3nnc(-c4ccncc4)o3)n2)cc1 | 0.9 | 0 | -0.279 | -0.3 | -0.0701 | . | . | . | .
CCOc1ccccc1NC(=O)CCC(=O)O | 0.9 | -0.0466 | -0.613 | -0.5 | . | 3.0 | . | . | .
CCOC(=O)N1CCC(NC(=O)c2ccc3c(c2)sc2nc(-c4ccccc4)cn23)CC1 | 0.9 | . | . | -1.3 | . | -0.7 | . | . | .
COc1ccc(-c2cc(C(F)(F)F)nc(SCC(=O)N3CCOCC3)n2)cc1OC | 0.8 | -0.753 | 1.92 | 0.6 | 22.9* | -40.8 | 16556* | 1792 | 5128*
O=C(c1nc2nc(-c3ccc(Cl)cc3)cc(C(F)(F)F)n2n1)N1CCOCC1 | 0.8 | 0.509 | 1.33 | -0.8 | 2.93* | -1.9 | 8024* | 1772 | 3152*
O=S1(=O)CC(O)C(N2CCC(c3ccccc3)CC2)C1 (stereo not given) | 0.9 | -0.872 | 0.753 | -0.3 | -0.501 | -3.9 | . | . | .
COc1cc(NS(=O)(=O)c2ccc(C)cc2)ccc1-n1cnnn1 | 0.9 | -0.0923 | -1.46 | -1.1 | . | -7.2 | . | . | .
COCCOC(=O)C1=C(C)N=C2SCCC(=O)N2C1c1cccc(Br)c1 (stereo not given) | 1.1 | 0.0913 | -0.0253 | -0.8 | -0.778 | 6.1 | . | . | .
CCCCOc1ccc(/C=c2\sc3ncnn3c2=O)cc1 | 0.9 | -0.0644 | -0.56 | -0.2 | 2.68* | -21.4 | 11772* | 2228 | 3132*
O=C(NC1(C(F)(F)F)C(=O)Nc2c1c(=O)[nH]c(=O)n2Cc1ccco1)C1CC1 (stereo not given) | 1 | 1.73 | -0.0486 | -1.2 | . | -10.5 | . | . | .
COc1cc(OC)cc(C(=O)Nc2cccc(C(C)=O)c2)c1 | 0.8 | -0.596 | 0.255 | . | -0.833 | . | . | . | .
Cc1ccc2nc(NCCO)nc(-c3ccccc3)c2c1 | 1 | -0.958 | -0.155 | -0.3 | 14* | 4.6 | 19388* | . | 3656*
C=CCOC(=O)C(C#N)c1nc2ccccc2nc1N1CCCC1 (stereo not given) | 0.9 | -0.202 | 3.36 | -1.3 | 3.1* | 32.3 | 15796* | 1724 | 3456*
C=C(C)CSc1nc(N)c2c(C)c(C)sc2n1 | 0.9 | -0.889 | 0.446 | -0.2 | 10.9* | -12.8 | 16788* | 1564 | 3412*
CCCCN(CC)C(=O)c1ccc(Cl)c(Cl)c1 | 0.9 | -0.83 | 1.56 | 0.4 | 3.77* | . | 7124* | 1704 | 2668
CCn1c(SCC(=O)Nc2nccs2)nnc1-c1ccc(S(=O)(=O)N2CCCCC2)cc1 | 0.9 | -0.0417 | -0.61 | 0.5 | -1.3 | 5.7 | . | . | .
Cc1c(-c2ccc(F)cc2)nc(N)c(C#N)c1-c1ccco1 | 1 | -0.406 | -1.85 | 0.3 | 5.83* | -49.0 | 8280* | . | 2672
Clc1ccccc1-c1nnc2sc(-c3ccc(Br)o3)nn12 | 0.8 | -0.168 | 1.16 | -0.8 | 2.3* | 11.0 | 8388* | 1560 | 2532
SMILES | TNAP act mid DEA | M1 antagonist | M1 agonist | S1P3 agonist | D1 allo mod | S1P1 ag pot | D1 mod confirm | D1 ag no DA | Isoprot counter
CCn1c(=O)c(C(=O)NCc2cccnc2)c(O)c2ccccc21 | 0.9 | 0.569 | -0.961 | . | 4.82* | . | 13308* | 1676 | 2712
COc1ccccc1C1(O)CC2CCC(C1)N2S(=O)(=O)c1ccc(C(C)=O)cc1 (stereo not given) | 0.9 | 0.612 | -1.05 | -0.8 | 1.82 | -11.4 | . | . | .
COC(=O)c1cccnc1-n1c(=O)c2cccnc2n(Cc2cccc(OC)c2)c1=O | 1 | 1.23 | -0.122 | -0.6 | 1 | 12.0 | . | . | .
Cc1ccc(C)c(N2C(=O)CN=C2Nc2ccccc2Cl)c1 | 0.9 | 0.0121 | 1.54 | . | -0.769 | . | . | . | .
Cc1noc(C)c1CSc1ncnc2ccccc12 | 1 | -0.303 | -0.0182 | -0.1 | 3.86* | -31.6 | 7560* | 1844 | 3264
COCCNC(=O)CSc1nc(-c2ccc(OC)c(OC)c2)cc(C(F)(F)F)n1 | 0.9 | 0.197 | -0.882 | -0.2 | 9.35* | -31.6 | 12172* | 1680 | 6624*
N#CCSc1nc2sc3c(c2c(=O)n1C1CCCCC1)CCCC3 | 0.9 | 0.19 | 0.111 | 1.2 | . | -8.3 | . | . | .
COC(=O)c1ccccc1NC(=O)C1CCN(S(=O)(=O)c2cc(C)ccc2OC)CC1 | 0.9 | 0.411 | 1.35 | -0.5 | 17.5* | . | 16104* | 1660 | 4268*
CCCCCn1c(CNC(=O)c2cccs2)nc2ccccc21 | . | 0.193 | 0.045 | . | . | . | . | . | .
O=C(c1ccccc1)C1CCc2occc2C1=O (stereo not given) | 1 | -1.26 | 0 | -0.3 | -0.394 | -15.7 | . | . | .
COc1ncnc2sc(-c3ccccc3)cc12 | 0.9 | -0.00156 | -0.00582 | -0.2 | 2.8* | -1.6 | 10684* | 1684 | 3504*
Clc1ccc(C2=Nn3c(nnc3-c3n[nH]c4c3CCC4)SC2)cc1Cl | 1.1 | -0.583 | -0.0817 | -0.1 | 9.38* | -100.0 | 6068* | 1632 | 4288*

Bioassay records: PubChem, several laboratories
